Values joined by “and” are separate entries in the source; they are usually repeats but may differ in a detail not shown here. Identical values can stand only once.
Test system: HEK-293T
Test: Multiplex assay against HEK293T
Type: toxicity, cell-based
Details: human, number of replicates 2
Method in brief: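 Hoechst33342, BioTracker Green Microtubule Cytoskeleton Dye, MitoTracker Red and Annexin V Alexa Fluor 680 were added to live cells at seeding, and imaging on a CQ1 microscope at 37°C and 5% CO2 followed compound addition. Gating by CellPathfinder machine learning separated cells into Hoechst high-intensity objects or normal cells, then normal cells into healthy, pyknosed or fragmented nuclei, then pyknosed cells into mitotic or apoptotic. Per cents of healthy-nucleus cells are reported for the tubulin, mitochondrial-mass and membrane-permeability phenotypes.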

[1] = 12 h, 1 µM, compound concentration 1 uM
[2] = 12 h, 10 µM, compound concentration 10 uM
[3] = 24 h, 1 µM, compound concentration 1 uM
[4] = 24 h, 10 µM, compound concentration 10 uM
[5] = 48 h, 1 µM, compound concentration 1 uM
[6] = 48 h, 10 µM, compound concentration 10 uM

Question: How did the “Population Apoptotic (%)” value [1] turn out when `O=C(Nc1ccnc(NC(=O)C2CC2)c1)c1c(Cl)cccc1Cl` was run?
Answer: 42% and 49%

Question: What about the “Population Fragmented Nuclei (%)” value [1] of the same compound?
Answer: 3% and 2%

Question: And the “Population Healthy Nuclei (%)” value [1]?
Answer: 81% and 83%

Question: What about the “Population Hoechst High Intensity Objects (%)” value [1] of the same compound?
Answer: 9% and 5%

Question: What about the “Population Membrane Permeable-Phenotype (%)” value [1] of the same compound?
Answer: 3% and 7%

Question: And the “Population Mitochondria Different-Phenotype (%)” value [1]?
Answer: 11% and 10%

Question: What about the “Population Mitotic Cells (%)” value [1] of the same compound?
Answer: 57% and 50%

Question: And the “Population Normal (%)” value [1]?
Answer: 90% and 94%

Question: What about the “Population Pyknosed Nuclei (%)” value [1] of the same compound?
Answer: 15% and 14%

Question: And the “Population Tubulin-Different-Phenotype (%)” value [1]?
Answer: 43% and 37%

Question: What about the “Total Cell Count” value [1] of the same compound?
Answer: 735 and 602

Question: What about the “Population Apoptotic (%)” value [2] of the same compound?
Answer: 55% and 57%

Question: And the “Population Fragmented Nuclei (%)” value [2]?
Answer: 3% and 2%

Question: And the “Population Healthy Nuclei (%)” value [2]?
Answer: 92% and 91%

Question: What about the “Population Hoechst High Intensity Objects (%)” value [2] of the same compound?
Answer: 3%

Question: And the “Population Membrane Permeable-Phenotype (%)” value [2]?
Answer: 5% and 3%

Question: And the “Population Mitochondria Different-Phenotype (%)” value [2]?
Answer: 8% and 9%

Question: And the “Population Mitotic Cells (%)” value [2]?
Answer: 44% and 42%

Question: What about the “Population Normal (%)” value [2] of the same compound?
Answer: 96%

Question: And the “Population Pyknosed Nuclei (%)” value [2]?
Answer: 3% and 5%

Question: What about the “Population Tubulin-Different-Phenotype (%)” value [2] of the same compound?
Answer: 32% and 35%

Question: What about the “Total Cell Count” value [2] of the same compound?
Answer: 713 and 727

Question: What about the “Population Apoptotic (%)” value [3] of the same compound?
Answer: 37% and 50%

Question: And the “Population Fragmented Nuclei (%)” value [3]?
Answer: 4%

Question: What about the “Population Healthy Nuclei (%)” value [3] of the same compound?
Answer: 84% and 85%

Question: What about the “Population Hoechst High Intensity Objects (%)” value [3] of the same compound?
Answer: 5% and 6%

Question: And the “Population Membrane Permeable-Phenotype (%)” value [3]?
Answer: 4% and 3%

Question: And the “Population Mitochondria Different-Phenotype (%)” value [3]?
Answer: 3%

Question: What about the “Population Mitotic Cells (%)” value [3] of the same compound?
Answer: 62% and 50%

Question: And the “Population Normal (%)” value [3]?
Answer: 94% and 93%

Question: What about the “Population Pyknosed Nuclei (%)” value [3] of the same compound?
Answer: 10% and 9%

Question: What about the “Population Tubulin-Different-Phenotype (%)” value [3] of the same compound?
Answer: 17% and 19%

Question: And the “Total Cell Count” value [3]?
Answer: 1049 and 883

Question: And the “Population Apoptotic (%)” value [4]?
Answer: 42% and 69%

Question: And the “Population Fragmented Nuclei (%)” value [4]?
Answer: 3% and 5%

Question: What about the “Population Healthy Nuclei (%)” value [4] of the same compound?
Answer: 92% and 90%

Question: What about the “Population Hoechst High Intensity Objects (%)” value [4] of the same compound?
Answer: 4% and 3%

Question: What about the “Population Membrane Permeable-Phenotype (%)” value [4] of the same compound?
Answer: 1%

Question: And the “Population Mitochondria Different-Phenotype (%)” value [4]?
Answer: 2% and 3%

Question: What about the “Population Mitotic Cells (%)” value [4] of the same compound?
Answer: 57% and 30%

Question: What about the “Population Normal (%)” value [4] of the same compound?
Answer: 95% and 96%

Question: And the “Population Pyknosed Nuclei (%)” value [4]?
Answer: 3% and 4%

Question: And the “Population Tubulin-Different-Phenotype (%)” value [4]?
Answer: 14% and 15%

Question: What about the “Total Cell Count” value [4] of the same compound?
Answer: 757 and 769

Question: And the “Population Apoptotic (%)” value [5]?
Answer: 19% and 24%

Question: What about the “Population Fragmented Nuclei (%)” value [5] of the same compound?
Answer: 9% and 7%

Question: What about the “Population Healthy Nuclei (%)” value [5] of the same compound?
Answer: 85% and 87%

Question: What about the “Population Hoechst High Intensity Objects (%)” value [5] of the same compound?
Answer: 7%

Question: And the “Population Membrane Permeable-Phenotype (%)” value [5]?
Answer: 3% and 4%

Question: What about the “Population Mitochondria Different-Phenotype (%)” value [5] of the same compound?
Answer: 0% and 1%

Question: What about the “Population Mitotic Cells (%)” value [5] of the same compound?
Answer: 80% and 75%

Question: What about the “Population Normal (%)” value [5] of the same compound?
Answer: 92%

Question: And the “Population Pyknosed Nuclei (%)” value [5]?
Answer: 4%

Question: What about the “Population Tubulin-Different-Phenotype (%)” value [5] of the same compound?
Answer: 10% and 11%

Question: What about the “Total Cell Count” value [5] of the same compound?
Answer: 2441 and 1608

Question: What about the “Population Apoptotic (%)” value [6] of the same compound?
Answer: 38% and 32%

Question: And the “Population Fragmented Nuclei (%)” value [6]?
Answer: 11%

Question: What about the “Population Healthy Nuclei (%)” value [6] of the same compound?
Answer: 86% and 85%

Question: And the “Population Hoechst High Intensity Objects (%)” value [6]?
Answer: 6% and 5%

Question: And the “Population Membrane Permeable-Phenotype (%)” value [6]?
Answer: 1% and 0%

Question: What about the “Population Mitochondria Different-Phenotype (%)” value [6] of the same compound?
Answer: 2%

Question: And the “Population Mitotic Cells (%)” value [6]?
Answer: 61% and 67%

Question: What about the “Population Normal (%)” value [6] of the same compound?
Answer: 93% and 94%

Question: What about the “Population Pyknosed Nuclei (%)” value [6] of the same compound?
Answer: 2% and 3%

Question: What about the “Population Tubulin-Different-Phenotype (%)” value [6] of the same compound?
Answer: 8% and 7%

Question: What about the “Total Cell Count” value [6] of the same compound?
Answer: 1085 and 965

Question: Which results are given for `Cc1cn(CCN2CCN(c3ccccc3-c3cc(C#N)cc(C(=O)NCCCN4CCCC4)c3)CC2)c2ccccc12`?
Answer: Population Apoptotic (%) [1]: 34% and 44%; Population Fragmented Nuclei (%) [1]: 3%; Population Healthy Nuclei (%) [1]: 82% and 84%; Population Hoechst High Intensity Objects (%) [1]: 7% and 6%; Population Membrane Permeable-Phenotype (%) [1]: 3% and 4%; Population Mitochondria Different-Phenotype (%) [1]: 26% and 20%; Population Mitotic Cells (%) [1]: 65% and 55%; Population Normal (%) [1]: 92% and 93%; Population Pyknosed Nuclei (%) [1]: 13% and 12%; Population Tubulin-Different-Phenotype (%) [1]: 72% and 71%; Total Cell Count [1]: 634 and 574; Population Apoptotic (%) [2]: 70% and 65%; Population Fragmented Nuclei (%) [2]: 2%; Population Healthy Nuclei (%) [2]: 81% and 78%; Population Hoechst High Intensity Objects (%) [2]: 5%; Population Membrane Permeable-Phenotype (%) [2]: 2% and 1%; Population Mitochondria Different-Phenotype (%) [2]: 71% and 72%; Population Mitotic Cells (%) [2]: 30% and 34%; Population Normal (%) [2]: 94%; Population Pyknosed Nuclei (%) [2]: 16% and 18%; Population Tubulin-Different-Phenotype (%) [2]: 97% and 94%; Total Cell Count [2]: 511 and 463; Population Apoptotic (%) [3]: 46% and 42%; Population Fragmented Nuclei (%) [3]: 5% and 3%; Population Healthy Nuclei (%) [3]: 86% and 89%; Population Hoechst High Intensity Objects (%) [3]: 8%; Population Membrane Permeable-Phenotype (%) [3]: 3%; Population Mitochondria Different-Phenotype (%) [3]: 12%; Population Mitotic Cells (%) [3]: 53% and 57%; Population Normal (%) [3]: 91%; Population Pyknosed Nuclei (%) [3]: 7% and 6%; Population Tubulin-Different-Phenotype (%) [3]: 57% and 51%; Total Cell Count [3]: 1111 and 826; Population Apoptotic (%) [4]: 77% and 76%; Population Fragmented Nuclei (%) [4]: 1% and 3%; Population Healthy Nuclei (%) [4]: 85% and 79%; Population Hoechst High Intensity Objects (%) [4]: 9% and 4%; Population Membrane Permeable-Phenotype (%) [4]: 1% and 2%; Population Mitochondria Different-Phenotype (%) [4]: 88% and 81%; Population Mitotic Cells (%) [4]: 22% and 23%; Population Normal (%) [4]: 90% and 95%; Population Pyknosed Nuclei (%) [4]: 12% and 16%; Population Tubulin-Different-Phenotype (%) [4]: 97% and 95%; Total Cell Count [4]: 524 and 487; Population Apoptotic (%) [5]: 16% and 21%; Population Fragmented Nuclei (%) [5]: 14% and 8%; Population Healthy Nuclei (%) [5]: 82% and 87%; Population Hoechst High Intensity Objects (%) [5]: 10% and 8%; Population Membrane Permeable-Phenotype (%) [5]: 5% and 3%; Population Mitochondria Different-Phenotype (%) [5]: 1% and 4%; Population Mitotic Cells (%) [5]: 83% and 78%; Population Normal (%) [5]: 89% and 91%; Population Pyknosed Nuclei (%) [5]: 3% and 4%; Population Tubulin-Different-Phenotype (%) [5]: 27% and 31%; Total Cell Count [5]: 2524 and 1476; Population Apoptotic (%) [6]: 65% and 73%; Population Fragmented Nuclei (%) [6]: 6% and 8%; Population Healthy Nuclei (%) [6]: 82% and 77%; Population Hoechst High Intensity Objects (%) [6]: 7% and 11%; Population Membrane Permeable-Phenotype (%) [6]: 3% and 1%; Population Mitochondria Different-Phenotype (%) [6]: 57% and 66%; Population Mitotic Cells (%) [6]: 34% and 26%; Population Normal (%) [6]: 92% and 88%; Population Pyknosed Nuclei (%) [6]: 10% and 14%; Population Tubulin-Different-Phenotype (%) [6]: 90% and 93%; Total Cell Count [6]: 709 and 587
